Source: ChEMBL document CHEMBL1121955, “Cardenolide analogues. 14. Synthesis and biological activity of glucosides of C17 beta-modified derivatives of digitoxigenin” (J Med Chem, 1982)
The source made the active and inactive calls.

How the values were obtained:
[1] = species: Cavia porcellus; assay: The dose producing 75% increase in contractility in guinea pig atria
[2] = species: Cavia porcellus; assay: The dose producing 75% increase in contractility in guinea pig atria; type: functional
How it was run: (§1)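 Isolated guinea pig left atria were equilibrated 1 h, set to 1 g resting tension, and paced with 10-ms rectangular pulses at 90/min, 20% above threshold (minimum 5 V). Cumulative doses in propylene glycol/water (7:3) were added at 30-min intervals or 5 min after maximum effect. Isometric force change was referenced to control atria. At least nine replicate curves were fitted, and ΔF75 was read from the pooled fitted curve.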

[3] = species: Cavia porcellus; assay: Binding affinity against digitalis receptor was determined relative to digitoxigenin
[4] = species: Cavia porcellus; assay: The dose producing 75% increase in contractility in guinea pig atria; Inactive; type: functional
How it was run: as §1

[5] = species: Cavia porcellus; assay: Relative potency of compound to Digitalis receptor was determined to that of digitoxigenin; Inactive

Compound	Delta F75 [2] [M l-1]	further results
C[C@@H]1O[C@@H](O[C@H]2C[C@@H](O)[C@]3(CO)[C@H]4[C@H](O)C[C@]5(C)[C@@H](C6=CC(=O)OC6)CC[C@]5(O)[C@@H]4CC[C@]3(O)C2)[C@H](O)[C@H](O)[C@H]1O [OUABAIN]		Delta F75 [1]: 2.9e-07 M l-1
COC(=O)/C=C/[C@H]1CC[C@@]2(O)[C@@H]3CC[C@H]4C[C@@H](O[C@@H]5O[C@H](CO)[C@@H](O)[C@H](O)[C@H]5O)CC[C@]4(C)[C@H]3CC[C@]12C	1.5e-06	
C[C@]12CC[C@H](O)C[C@H]1CC[C@@H]1[C@@H]2CC[C@]2(C)[C@@H](/C=C/C(N)=O)CC[C@]12O	<20	Relative potency [3]: < 0.01
C[C@]12CC[C@H](O[C@@H]3O[C@H](CO)[C@@H](O)[C@H](O)[C@H]3O)C[C@@H]1CC[C@@H]1[C@@H]2CC[C@]2(C)[C@@H](/C=C/C#N)CC[C@@]12O	6.9e-07	
C[C@H]1O[C@@H](O[C@H]2[C@@H](O)C[C@H](O[C@H]3[C@@H](O)C[C@H](O[C@H]4CC[C@@]5(C)[C@H](CC[C@@H]6[C@@H]5CC[C@]5(C)[C@@H](C7=CC(=O)OC7)CC[C@]65O)C4)O[C@@H]3C)O[C@@H]2C)C[C@H](O)[C@@H]1O [DIGITOXIN]	1.6e-07	
C[C@H]1O[C@@H](O[C@H]2[C@@H](O)C[C@H](O[C@H]3[C@@H](O)C[C@H](O[C@H]4CC[C@@]5(C)[C@H](CC[C@@H]6[C@@H]5C[C@@H](O)[C@]5(C)[C@@H](C7=CC(=O)OC7)CC[C@]65O)C4)O[C@@H]3C)O[C@@H]2C)C[C@H](O)[C@@H]1O [DIGOXIN]	6.6e-07	
COC(=O)/C=C/[C@H]1CC[C@]2(O)[C@@H]3CCC4C[C@@H](O)CC[C@]4(C)[C@H]3CC[C@]12C (some centres not stated)	3.8e-06	Relative potency [3]: 0.29
CC(=O)/C=C/[C@H]1CC[C@]2(O)[C@@H]3CCC4C[C@@H](O)CC[C@]4(C)[C@H]3CC[C@]12C (some centres not stated)	5.6e-06	
CCOC(=O)/C=C/[C@H]1CC[C@@]2(O)[C@@H]3CC[C@H]4C[C@@H](O[C@@H]5O[C@H](CO)[C@@H](O)[C@H](O)[C@H]5O)CC[C@]4(C)[C@H]3CC[C@]12C	6.2e-06	
CC(C)COC(=O)/C=C/[C@H]1CC[C@@]2(O)[C@@H]3CC[C@H]4C[C@@H](O[C@@H]5O[C@H](CO)[C@@H](O)[C@H](O)[C@H]5O)CC[C@]4(C)[C@H]3CC[C@]12C	6.3e-05	
C[C@]12CC[C@H](O)CC1CC[C@@H]1[C@@H]2CC[C@]2(C)[C@@H](/C=C/C#N)CC[C@]12O (some centres not stated)	1.6e-06	Relative potency [3]: 0.69
CC(=O)/C=C/[C@H]1CC[C@@]2(O)[C@@H]3CC[C@H]4C[C@@H](O[C@@H]5O[C@H](CO)[C@@H](O)[C@H](O)[C@H]5O)CC[C@]4(C)[C@H]3CC[C@]12C	3.1e-06	
C[C@]12CC[C@H](O)CC1CC[C@@H]1[C@@H]2CC[C@]2(C)[C@@H](/C=C/C(=O)O)CC[C@]12O (some centres not stated)		Delta F75 [4]: inactive; Relative potency [5]: inactive
CCCCOC(=O)/C=C/[C@H]1CC[C@@]2(O)[C@@H]3CC[C@H]4C[C@@H](O[C@@H]5O[C@H](CO)[C@@H](O)[C@H](O)[C@H]5O)CC[C@]4(C)[C@H]3CC[C@]12C	6.9e-05	
CC(C)OC(=O)/C=C/[C@H]1CC[C@@]2(O)[C@@H]3CC[C@H]4C[C@@H](O[C@@H]5O[C@H](CO)[C@@H](O)[C@H](O)[C@H]5O)CC[C@]4(C)[C@H]3CC[C@]12C	1.5e-05	
C[C@]12CC[C@H](O)C[C@H]1CC[C@@H]1[C@@H]2CC[C@]2(C)[C@@H](C3=CC(=O)OC3)CC[C@]12O [DIGITOXIGENIN]		Relative potency [3]: 1; Delta F75 [1]: 1.1e-06 M l-1
CCCOC(=O)/C=C/[C@H]1CC[C@@]2(O)[C@@H]3CC[C@H]4C[C@@H](O[C@@H]5O[C@H](CO)[C@@H](O)[C@H](O)[C@H]5O)CC[C@]4(C)[C@H]3CC[C@]12C	1.1e-05	
